Screens deposited in PubChem BioAssay by Sanford-Burnham Center for Chemical Genomics.
Most compounds without a hit are left out; they make up all but 2.9% or so of the library.
SENP8 block-1 – blocks the human protease SENP8 | Q96LD8 | purified SENP8, Z-RLRGG-aminoluciferin cleavage, luminescence | inhibition, % at 10 µM | hit rate 1.2% among 330,000; in the data active = inhibition above about 50%
Target sequence (Q96LD8 whole entry, looked up): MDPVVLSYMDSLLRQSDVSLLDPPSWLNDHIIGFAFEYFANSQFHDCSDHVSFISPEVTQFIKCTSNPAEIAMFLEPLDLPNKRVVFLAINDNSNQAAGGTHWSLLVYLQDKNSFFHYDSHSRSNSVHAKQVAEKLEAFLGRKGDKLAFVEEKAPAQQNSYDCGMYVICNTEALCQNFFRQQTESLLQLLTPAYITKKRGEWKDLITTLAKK
SENP6 inh – SENP6 protease inhibition; inhibition, % at 10 µM; Q9GZR1; Recombinant SENP6 catalytic domain, aminoluciferin luminescence; hit rate 1.8% among 330,000; AID 2599;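 active = inhibition above about 50% at the single tested dose, limit read from the data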
SENP1 inh – blocks the human SENP1 SUMO protease catalytic domain; Q9P0U3; recombinant SENP1 catalytic domain, CyPet-SUMO1-YPet FRET cleavage; inhibition, % at 10 µM; hit rate 0.21% among 360,000; AID 624204;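 active = inhibition at least 30% at 10 µM, raw YFP signal under a set limit, fluorescence ratio 0.5 to 1.5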
Target sequence (Q9P0U3 419-644 limits assumed): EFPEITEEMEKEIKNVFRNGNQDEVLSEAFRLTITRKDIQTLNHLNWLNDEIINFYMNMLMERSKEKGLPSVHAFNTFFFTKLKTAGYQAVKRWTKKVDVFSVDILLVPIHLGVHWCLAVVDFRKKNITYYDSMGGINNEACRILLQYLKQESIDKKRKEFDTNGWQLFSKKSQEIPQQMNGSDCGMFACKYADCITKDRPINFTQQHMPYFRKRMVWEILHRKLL
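material = recombinant human SENP1 catalytic domain, His6-tagged | quantity = 20 pM enzyme | reagent = 25 nM SUMO1 FRET substrate | compound dosing = 10 µM single point, 0.5% DMSO | timing = 50 min enzyme reaction, room temperature, light-protected | detection = FRET, CFP and YFP emission | control set = no-enzyme low, enzyme-DMSO high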
SENP8 block-2 – SENP8 (human) protease inhibition | Q96LD8 | recombinant SENP8, Nedd8 substrate fluorescence | hit rate 0.64% among 360,000 | inhibition, % at 20 µM; in the data active = inhibition mostly above about 40%, no sharp cut-off; inactive = mostly below about 27%
Apaf1 inhib – blocks human Apaf-1 apoptosome activity. hit rate 0.71% among 330,000. reconstituted apoptosome caspase-3 activity, DEVD-Rh110 fluorescence. inhibition, % at 20 µM; active = inhibition of at least 40% at 20 µM
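Material: cell-free apoptosome with Apaf-1, procaspase-3 and caspase-9; Buffer or medium: Hepes pH 7.5 with detergent and BSA; Reagent: cytochrome c trigger plus (Z-DEVD)2-Rh110 caspase-3 substrate; Times: compound with Apaf-1, dATP, procaspase-3 30 min, then 50 min reaction, room temperature; Technique: Rh110 fluorescence intensity.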
SENP7 block – blocks the human protease SENP7; inhibition, % at 5 µM; hit rate 1.5% among 330,000; Q9BQF6; recombinant SENP7, Z-RLRGG-aminoluciferin luminescence, 40 min;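 active = inhibition above about 50% at the single test dose, limit read from the data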
Apaf-1 inh conf – Apaf-1 inhibition, single-dose confirmed. hit rate 25% among 1,800. AID 504614. reconstituted apoptosome, caspase-3 DEVD-Rh110 fluorescence. inhibition, % at 20 µM. shares compounds with Apaf1 inhib;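 active = mean inhibition of at least 40% at 20 µM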
Rh110 quench – counter-screen for Apaf-1 inhibitors: fluorescence interference. shares compounds with Apaf1 inhib. Rh110 fluorescence interference, quenched caspase reaction. activation (fluorescence interference), % at 20 µM. 1,800 tested, under 10 active. AID 504615;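 active = signal rise of 40% or more at 20 µM, treated as a fluorescence artifact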
Fluor interf inh – counter-screen for Apaf-1 inhibitors: fluorescence interference, dose response. shares compounds with Apaf1 inhib. AID 588538. IC50, µM. 460 tested, under 10 active. fluorescence interference counterscreen, Apaf-1 assay format; call rule not given here
SENP8 conf – confirmation of human SENP8 protease inhibitors. shares compounds with SENP8 block-2. purified SENP8, Nedd8-AMC/pro-Nedd8 cleavage fluorescence, 30 min. inhibition, % at 25 µM. hit rate 15% among 1,400. AID 624319; in the data active = inhibition mostly above about 39%, no sharp cut-off; inactive = mostly below about 34%
Large screens that a line does not name were inactive (follow-up assays come after a bar, where shown).

Cc1[nH][nH]c(=O)c1C(c1ccc(-c2ccc(Cl)c(Cl)c2)o1)c1c(C)[nH][nH]c1=O	SENP8 block-2 73.7, Apaf1 inhib 78.8 | Apaf-1 inh conf inactive | Rh110 quench inactive | SENP8 conf 62.9
COc1cccc(CN(C)C(=O)c2cc(S(=O)(=O)N3CCCCCC3)ccc2OC)c1	Apaf1 inhib 51 | Apaf-1 inh conf inactive | Rh110 quench inactive
Cc1ccc(C2=NN(CCC#N)C(=O)CO2)cc1	none
COc1ccc(-c2nnc(-c3cc4ccccc4oc3=O)o2)cc1	none
COc1cccc2nc3cc(C)c(C)cc3nc12	SENP8 block-1 94.7, SENP6 inh 90.8, SENP8 block-2 42.2, Apaf1 inhib 83.6, SENP7 block 97.4 | Apaf-1 inh conf inactive | Rh110 quench inactive | SENP8 conf 78.0
CCCCCOC(=O)Cn1c(=O)oc2ccccc21	none
CCN(CCO)c1ccc(NC(=S)Nc2cccc(S(=O)(=O)N(C)C)c2)cc1	Apaf1 inhib 43 | Apaf-1 inh conf inactive | Rh110 quench inactive
Cc1nc(-c2ccc(F)cc2)c(CC(=O)N2CCN(S(=O)(=O)c3ccccc3Br)CC2)s1	none | Apaf-1 inh conf inactive | Rh110 quench inactive
Cc1cccc(NC(=O)COC(=O)CN2C(=O)c3ccccc3C2=O)c1C	none (no result: SENP8 block-1, SENP6 inh, Apaf1 inhib, SENP7 block)
C=CCn1c(SCC(=O)N(CC)C2CCS(=O)(=O)C2)nnc1-c1ccccc1 (stereo unspecified)	Apaf1 inhib 61.4 | Apaf-1 inh conf inactive | Rh110 quench inactive
COc1ccc(-c2ccc(C(c3c(C)[nH][nH]c3=O)c3c(C)[nH][nH]c3=O)o2)c([N+](=O)[O-])c1	SENP8 block-2 37.6, Apaf1 inhib 75.4 | Apaf-1 inh conf inactive | Rh110 quench inactive | SENP8 conf inactive
CS(=O)(=O)NCc1ccccc1Br	none (no result: SENP1 inh, SENP8 block-2)
CSc1nncc(/C(C)=N\Nc2ccccc2)n1	SENP8 block-2 52.0, Apaf1 inhib 70.4 | Apaf-1 inh conf inactive | Rh110 quench inactive | SENP8 conf inactive
COc1ccc(-c2nc(C#N)c(N3CCc4ccccc4C3)o2)cc1OC	none
Cc1[nH][nH]c(=O)c1C(c1ccc(-c2ccc(F)cc2)o1)c1c(C)[nH][nH]c1=O	SENP8 block-2 75.0, Apaf1 inhib 72.3 | Apaf-1 inh conf inactive | Rh110 quench inactive | SENP8 conf 72.0
CSc1nncc(/C(C)=N\Nc2cccc(C)c2)n1	SENP8 block-2 45.7, Apaf1 inhib 60.5 | Apaf-1 inh conf inactive | Rh110 quench inactive | SENP8 conf inactive
CC1(OC(=O)c2ccc(Cl)nc2)C(=O)C=C2C=C3CCCN3C=C2C1=O (stereo unspecified)	SENP8 block-2 64.8, Apaf1 inhib 44.2 | Apaf-1 inh conf inactive | Rh110 quench inactive | SENP8 conf 44.0
Nc1nc(-c2ccccc2)c(CCCOc2ccc(NC(=O)CBr)cc2)c(=O)[nH]1	none (no result: SENP8 block-1, SENP6 inh, Apaf1 inhib, SENP7 block)
O=C(NC1CCCC1)c1ccc2nc[nH]c2c1	none
COc1cc(/C=C/c2noc(-c3ccccc3O)n2)ccc1OC(C)=O	none
CC(C)C(=O)NCc1cc(-c2ccccc2)no1	none
O=C(O)C1CCN(C(=O)c2ccccc2Cl)CC1	none
